A short description of data set [1]: Antiproliferative activity against human RPMI cells assessed as cell viability at 1 uM by MTT assay. The data set is classed as functional. The following applies: read-out: Activity. In outline:
(§1)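 Log-phase cells, kept in supplemented RPMI 1640 (HSF in DMEM/10% FBS) at 37 °C, 5% CO2, were exposed 24 h to 1, 50 or 100 µM compound from DMSO. They were washed, given 0.5 mg/mL MTT in HEPES buffer pH 7.4 for 45 min at 37 °C, and formazan was dissolved in DMSO and read at 570 nm. Values are % viability versus control from three independent measurements.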

The nature of data set [2]: Lipophilicity, log kw in dioxane aqueous system at pH 3.5. The class given is physicochemical. The following applies: buffer. In outline:
(§2)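 RP-HPLC on an octadecyl silica column (150 × 4.6 mm, 5 µm) at 22 ± 1 °C, flow 1.0 mL min⁻¹, UV detection at 254 nm. Mobile phase was methanol, acetonitrile or dioxane with water and 0.01 M phosphate buffer pH 3.5 containing 0.05 M DEA. log k_W was extrapolated to pure water by regression.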

The nature of data set [3]: Antiproliferative activity against human skin fibroblast assessed as cell viability at 50 uM by MTT assay. The class given is cell-based. The following applies: human skin fibroblasts, read-out: Activity. Summed up:
(§3)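 MTT viability assay on primary human skin fibroblasts grown in DMEM with 10% FBS and penicillin/streptomycin. Compounds were dissolved in DMSO and given at 1, 50 or 100 µM for 24 h. Cells were washed in HEPES-buffered medium (pH 7.4) and then given MTT 0.5 mg mL⁻¹ for 45 min at 37 °C. Formazan was dissolved in DMSO and read at 570 nm. Viability is % of control; three independent measurements.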
Background: Formazan colour is commonly taken as a measure of viable cells.

Data set [4] has as its system HeLa. As to the kind of experiment: Antiproliferative activity against human HeLa cells assessed as cell viability at 1 uM by MTT assay. The class given is functional. The following applies: read-out: Activity. In outline:
as §1

Data set [5] in a line: Lipophilicity, log kw in methanol aqueous system at pH 3.5. The class given is physicochemical. Summed up:
as §2

Data set [6] is described as follows: Antiproliferative activity against human skin fibroblast assessed as cell viability at 1 uM by MTT assay. The data set is classed as cell-based. The following applies: human skin fibroblasts, read-out: Activity. In outline: as §1
Data set [7] is described as follows: Antiproliferative activity against human RPMI cells assessed as cell viability at 50 uM by MTT assay. The class given is functional. The following applies: read-out: Activity. In outline: as §1
Data set [8] deals with HeLa. As to the kind of experiment: Antiproliferative activity against human HeLa cells assessed as cell viability at 50 uM by MTT assay. The class given is functional. The following applies: read-out: Activity. Summed up:
as §1

The nature of data set [9]: Lipophilicity, log kw in acetonitrile aqueous system at pH 3.5. The class given is physicochemical. Summed up:
as §2

Data set [10] in a line: Antiproliferative activity against human skin fibroblast assessed as cell viability at 100 uM by MTT assay. The class given is cell-based. The following applies: human skin fibroblasts, read-out: Activity. Summed up: as §3
Data set [11] in a line: Antiproliferative activity against human RPMI cells assessed as cell viability at 100 uM by MTT assay. The data set is classed as functional. The following applies: read-out: Activity. Summed up: as §1
The test system of data set [12] is HeLa. As to the kind of experiment: Antiproliferative activity against human HeLa cells assessed as cell viability at 100 uM by MTT assay. The class given is functional. The following applies: read-out: Activity. In outline:
as §1

Turning to `c1ccc(OCc2nnc3n2CCN3c2ccccc2)cc1`, the viability at 1 µM in data set [1] worked out at 104%; with HeLa [4], 85.3%; in data set [6] it was 91.7%. The logKw in [2] was determined as 1.78; in data set [5], 1.62; in [9], 1.37. The results for the viability at 50 µM (in [3]; in data set [7]; in the data set with HeLa [8]) were 87.6%, 99% and 71.1%, respectively. The viability at 100 µM worked out at 83% in [10], 101% in data set [11] and 70.3% in the data set on HeLa [12].

Consider `COc1ccc(N2CCn3c(COc4ccc(Cl)cc4)nnc32)cc1`, for which the viability at 1 µM in data set [1] turned out to be 99.7%; in the data set with HeLa [4], 81.5%; in data set [6], 80.3%. Further, the figures for the logKw in [2], in data set [5] and in data set [9] were 1.52, 1.88 and 1.54, respectively. The values for the viability at 50 µM (in data set [3]; in data set [7]; with HeLa [8]) were 67.1%, 98.4% and 72.1%, respectively. Besides, the viability at 100 µM in data set [10] came out at 64.6%; in data set [11], 94.9%; in the data set with HeLa [12] it was 68.9%.

In the case of `Clc1ccc(N2CCn3cnnc32)cc1Cl`, the results for the logKw in data set [2], in data set [5] and in data set [9] were 2.49, 2.92 and 2.11, respectively.

Take `Clc1ccc(OCc2nnc3n2CCN3c2ccc(Cl)cc2)cc1`: the viability at 1 µM in [1] was found to be 60.1%; in the data set with HeLa [4] it was 63.2%; in data set [6], 88.7%. For the same compound, the logKw in data set [2] came to 3.41; in data set [5], 4.38; in data set [9], 3.23. Also, the figures for the viability at 50 µM (in [3]; in [7]; in the data set with HeLa [8]) were 63.8%, 34.5% and 56.3%, respectively. Besides, the viability at 100 µM in data set [10] came out at 16.2%; in [11], 34%; in the data set with HeLa [12] it was 52.4%.

For the compound `c1ccc(N2CCn3cnnc32)cc1`, the viability at 1 µM in [1] was determined as 99.3%; in the data set on HeLa [4] it was 73.2%; in [6] it was 97.6%. Moreover, the logKw in data set [2] amounted to 1.16; in data set [5], 1.62; in data set [9], 1.37. In addition, the results for the viability at 50 µM (in [3]; in data set [7]; with HeLa [8]) were 89.5%, 102% and 75.4%, respectively. Also, the viability at 100 µM came to 85.6% in [10], 97.6% in data set [11] and 72.8% in the data set on HeLa [12].
